Measured values gathered from unrelated publications.
Compare with care: the assays were run in different laboratories.

| SMILES | tested on | assay | test system | conditions | endpoint | result |
| --- | --- | --- | --- | --- | --- | --- |
| O=C(NO)c1ccc(CNc2nc3cccc(-c4ccc5c(c4)OCO5)n3n2)cc1 | COLO 205 | cell growth or viability, SRB | – | – | GI50 | 630 nM |
| Cn1cc2c3c1C(=O)C(NCCc1ccc(O)cc1)=CC3=[N+](C)CC2 | Plasmodium falciparum | parasite growth, SYBR Green | W2 | blood stage | IC50 | 394 nM |
| O=C(/C=C/c1cn(Cc2cn(-c3ccnc4cc(Cl)ccc34)nn2)c2ccccc12)c1ccc(Cl)cc1Cl | Plasmodium falciparum | parasite growth, SYBR Green | 3D7 | 5 µM, blood stage | inhibition | 4.87% |
| CNc1ncc2c(/C=C/C(=O)N3CCC(OC)CC3)nn(Cc3ccc(OC)cc3)c2n1 | FLO-1 | cell growth or viability, resazurin | – | 5 days | EC50 | 1.13 µM |
| O=C1C=C2NCCc3c[nH]c(c32)C1=O | Plasmodium falciparum | parasite growth, SYBR Green | DD2 | blood stage | IC50 | 23700 nM |
| O=C(/C=C/c1cn(Cc2cn(-c3ccnc4cc(Cl)ccc34)nn2)c2ccccc12)c1ccc(F)cc1 | Plasmodium falciparum | parasite growth, SYBR Green | 3D7 | 5 µM, blood stage | inhibition | 15.8% |
| CCOC(Cn1nc(/C=C/C(=O)N2CCC(OC)CC2)c2cnc(NC)nc21)OCC | FLO-1 | cell growth or viability, resazurin | – | 5 days | EC50 | > 30 µM |
| O=C(/C=C/c1cn(Cc2cn(-c3ccnc4cc(Cl)ccc34)nn2)c2ccccc12)c1ccc([N+](=O)[O-])cc1 | Plasmodium falciparum | parasite growth, SYBR Green | 3D7 | 5 µM, blood stage | inhibition | 3.86% |
| CC1CCN(C(=O)/C=C/c2nn(CC3CCCC3)c3ncnc(N)c23)CC1 | FLO-1 | cell growth or viability, resazurin | – | 5 days | EC50 | > 30 µM |
| C=CC(=O)NC1CCN(c2ncc3ncnc(Nc4ccc(Oc5ccc6c(c5)ncn6C)c(C)c4)c3n2)CC1 | MDA-MB-453 | cell growth or viability | – | – | EC50 | 0.0352 µM |
| CNc1ncc2c(/C=C/C(=O)N3CCCC(OC)C3)nn(Cc3cccc(C)c3)c2n1 (stereo not drawn) | FLO-1 | cell growth or viability, resazurin | – | 5 days | EC50 | 13.8 µM |
| C=C(F)C(=O)N1CCN(c2nc(OC[C@@H]3CCCN3C)nc3c2CCN(c2cccc4cccc(Cl)c24)C3)C[C@@H]1CC#N | KYSE-410 | cell growth or viability, ATP luminescence | – | 3D culture | IC50 | 107 nM |
| CCN(CC)CCCC(C)Nc1ccnc2cc(Cl)ccc12 (stereo not drawn) | Plasmodium falciparum | parasite growth, SYBR Green | 3D7 | 25 nM, blood stage | inhibition | 52.5% |
| CNc1ncc2c(/C=C/C(=O)N3CCC(OC)CC3)nn(CC3CCCO3)c2n1 (stereo not drawn) | FLO-1 | cell growth or viability, resazurin | – | 5 days | EC50 | > 30 µM |
| COC1=CC2=[N+](C)CCc3c[nH]c(c32)C1=O | Plasmodium falciparum | parasite growth, SYBR Green | DD2 | blood stage | IC50 | 1630 nM |
